Experiments:
Bacteria [1] = assay: Inhibition of bacterial VIM2 expressed in Escherichia coli DH10B assessed as potentiation of cefazolin-induced antibacterial activity by measuring cefazolin MIC at 32 ug/ml after 16 hrs by broth micro-dilution method (reference value: 512 ug/ml)
Bacteria [2] = assay: Inhibition of bacterial VIM2 expressed in Escherichia coli BL21(DE3) at 50 uM using cefazolin as substrate by spectrometric method relative to control
Bacteria [3] = assay: Inhibition of bacterial NDM1 expressed in Escherichia coli DH10B assessed as potentiation of cefazolin-induced antibacterial activity by measuring cefazolin MIC at 32 ug/ml after 16 hrs by broth micro-dilution method (reference value: 8 ug/ml)
[4] = Inhibition of bacterial L1 expressed in Escherichia coli BL21(DE3) using cefazolin as substrate by spectrometric method; parameters: species or system Bacteria
In short: (§1)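 Purified enzymes, overexpressed and purified by earlier methods, assayed under steady-state conditions by UV spectrometry in 50 mM Tris, pH 7.0. Substrate for NDM-1, VIM-2 and L1 was cefazolin (50 µM), read at 262 nm. Substrate for ImiS was imipenem (60 µM), read at 300 nm. Inhibitor varied 0–50 µM; IC50 is the concentration giving 50% loss of activity.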

Bacteria [5] = assay: Inhibition of bacterial NDM1 expressed in Escherichia coli BL21(DE3) at 50 uM using cefazolin as substrate by spectrometric method relative to control
Bacteria [6] = assay: Inhibition of bacterial L1 expressed in Escherichia coli DH10B assessed as potentiation of cefazolin-induced antibacterial activity by measuring cefazolin MIC at 32 ug/ml after 16 hrs by broth micro-dilution method (reference value: 32 ug/ml)
In short: (§2)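 Dose-dependent cefazolin MIC assay against E. coli DH10B expressing L1 from a pBCSK plasmid, with varied inhibitor doses up to 256 µg/mL. Fold decrease in MIC was taken relative to cefazolin alone. Medium pH was monitored during the assay.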

Bacteria [7] = assay: Inhibition of bacterial ImiS expressed in Escherichia coli BL21(DE3) at 50 uM using imipenem as substrate by spectrometric method relative to control
Bacteria [8] = assay: Inhibition of bacterial ImiS expressed in Escherichia coli DH10B assessed as potentiation of imipenem-induced antibacterial activity by measuring imipenem MIC at 32 ug/ml after 16 hrs by broth micro-dilution method (reference value: 2 ug/ml)
[9] = Cytotoxicity against mouse L929 cells assessed as cell viability up to 200 uM after 48 hrs by CCK8 assay relative to control; assay type: cell-based; conditions: read-out: Activity
In short: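 Mouse fibroblast L929 cells exposed to inhibitors at 12.5, 25, 50, 100, 200 and 400 µM working concentrations; percentage of cells maintaining viability measured.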

Bacteria [10] = assay: Inhibition of bacterial L1 expressed in Escherichia coli DH10B assessed as potentiation of cefazolin-induced antibacterial activity by measuring fold reduction in cefazolin MIC at 32 ug/ml after 16 hrs by broth micro-dilution method relative to cefazolin alone; in short: as §2
[11] = Inhibition of bacterial VIM2 expressed in Escherichia coli BL21(DE3) using cefazolin as substrate by spectrometric method; parameters: species or system Bacteria; in short: as §1
[12] = Inhibition of bacterial NDM1 expressed in Escherichia coli BL21(DE3) using cefazolin as substrate by spectrometric method; parameters: species or system Bacteria; in short: as §1
Bacteria [13] = assay: Inhibition of bacterial NDM1 expressed in Escherichia coli DH10B assessed as potentiation of cefazolin-induced antibacterial activity by measuring fold reduction in cefazolin MIC at 32 ug/ml after 16 hrs by broth micro-dilution method relative to cefazolin alone
Bacteria [14] = assay: Inhibition of bacterial VIM2 expressed in Escherichia coli DH10B assessed as potentiation of cefazolin-induced antibacterial activity by measuring fold reduction in cefazolin MIC at 32 ug/ml after 16 hrs by broth micro-dilution method relative to cefazolin alone
[15] = Inhibition of bacterial ImiS expressed in Escherichia coli BL21(DE3) using imipenem as substrate by spectrometric method; parameters: species or system Bacteria; in short: as §1

SMILES | MIC (Bacteria [1]) [µg/mL] | inhibition (Bacteria [2]) [%] | MIC (Bacteria [3]) [µg/mL] | IC50 [4] [µM] | inhibition (Bacteria [5]) [%] | MIC (Bacteria [6]) [µg/mL] | inhibition (Bacteria [7]) [%] | MIC (Bacteria [8]) [µg/mL] | viability at 48 h [9] [%] | fold change (FC) (Bacteria [10]) | IC50 [11] [µM] | IC50 [12] [µM] | fold change (FC) (Bacteria [13]) | fold change (FC) (Bacteria [14]) | IC50 [15] [µM]
O=C(O)CN1C(=O)/C(=C/c2cccs2)SC1=S | 512 | < 50 | 8 | 0.77 | < 50 | 8 | < 50 | 2 | – | – | – | – | – | – | –
O=C(O)CN1C(=O)/C(=C/c2ccc([N+](=O)[O-])cc2[N+](=O)[O-])SC1=S | 512 | < 50 | 8 | 0.1 | < 50 | 4 | < 50 | 1 | 80 | 8 | – | – | – | – | –
O=C(O)CN1C(=O)/C(=C/c2cccc3ccccc23)SC1=S | 512 | – | 8 | 0.28 | < 50 | 8 | < 50 | 1 | – | – | 27.9 | – | – | – | –
O=C(O)c1ccc(N2C(=O)/C(=C/c3cccs3)SC2=S)cc1 | 512 | < 50 | 4 | 0.59 | – | 8 | < 50 | 1 | – | – | – | 14.3 | – | – | –
O=C(O)CN1C(=O)/C(=C/c2ccc(Cl)cc2Cl)SC1=S | 256 | – | 4 | 0.08 | – | 16 | < 50 | 4 | – | – | 25.1 | 21.5 | – | – | –
O=C(O)c1ccc(N2C(=O)/C(=C/c3ccccn3)SC2=S)cc1 | 128 | – | 2 | 0.21 | – | 8 | < 50 | 2 | – | – | 0.92 | 1.13 | 4 to 8 | 4 | –
O=C(O)CN1C(=O)/C(=C/c2ccc(F)cc2)SC1=S | 256 | – | 4 | 0.2 | – | 8 | < 50 | 2 | – | – | 14.4 | 15.4 | – | – | –
O=C(O)CN1C(=O)/C(=C/c2ccc(C(F)(F)F)cc2)SC1=S | 256 | – | 4 | 0.11 | – | 8 | < 50 | 1 | – | – | 12.7 | 14.3 | – | – | –
O=C(O)c1ccc(N2C(=O)/C(=C/c3ccc(Cl)cc3Cl)SC2=S)cc1 | 128 | – | 1 | 0.03 | – | 8 | – | 1 | – | – | 3.5 | 10.6 | 4 to 8 | 4 | 7.6
O=C(O)c1ccc(N2C(=O)/C(=C/c3ccco3)SC2=S)cc1 | 512 | < 50 | 4 | 0.18 | – | 8 | < 50 | 1 | – | – | – | 0.69 | – | – | –
O=C(O)c1ccc(N2C(=O)/C(=C/c3ccc(C(F)(F)F)cc3)SC2=S)cc1 | 128 | – | 4 | 0.07 | – | 8 | – | 1 | – | – | 2.36 | 10.6 | – | 4 | 7.8
O=C(O)c1ccc(N2C(=O)/C(=C/c3ccccc3)SC2=S)cc1 | 512 | < 50 | 1 | 0.21 | – | 8 | – | 1 | – | – | – | 8.7 | 4 to 8 | – | 18.3
O=C(O)CN1C(=O)/C(=C/c2ccccc2)SC1=S | 256 | < 50 | 8 | 0.32 | < 50 | 8 | < 50 | 2 | – | – | – | – | – | – | –
O=C(O)c1ccc(N2C(=O)/C(=C/c3ccc4ccccc4c3)SC2=S)cc1 | 128 | – | > 64 | 0.12 | < 50 | 8 | – | 1 | – | – | 1.9 | – | – | 4 | 16.5
O=C(O)CN1C(=O)/C(=C/c2ccco2)SC1=S | 512 | < 50 | 8 | 1.7 | – | 8 | < 50 | 2 | – | – | – | 47 | – | – | –
COc1ccc(/C=C2\SC(=S)N(CC(=O)O)C2=O)cc1 | 512 | < 50 | 4 | 0.6 | – | 8 | < 50 | 2 | – | – | – | 25.1 | – | – | –
O=C(O)CN1C(=O)/C(=C/c2ccc3ccccc3c2)SC1=S | 512 | < 50 | 16 | 0.37 | < 50 | 8 | < 50 | 2 | – | – | – | – | – | – | –
O=C(O)CN1C(=O)/C(=C/c2ccccc2[N+](=O)[O-])SC1=S | 256 | – | 4 | 0.22 | – | 4 | < 50 | 2 | 80 | 8 | 16.8 | 27.4 | – | – | –
O=C(O)c1ccc(N2C(=O)/C(=C/c3ccc(F)cc3)SC2=S)cc1 | 256 | – | 2 | 0.08 | – | 8 | – | 1 | – | – | 6.9 | 8.4 | – | – | 3.6
COc1ccc(/C=C(\S)C(=O)O)cc1 | 256 | – | 16 | 0.32 | < 50 | 16 | < 50 | 2 | – | – | 4.7 | – | – | – | –
O=C(O)c1ccc(N2C(=O)/C(=C/c3cccc4ccccc34)SC2=S)cc1 | 512 | < 50 | 8 | 0.1 | < 50 | 8 | – | 1 | – | – | – | – | – | – | 6.9
O=C(O)CN1C(=O)/C(=C/c2ccc(Cl)cc2)SC1=S | 512 | – | 8 | 0.22 | < 50 | 8 | < 50 | 2 | – | – | 15.3 | – | – | – | –
O=C(O)c1ccc(N2C(=O)/C(=C/c3ccc(Cl)cc3)SC2=S)cc1 | 128 | – | 1 | 0.07 | – | 8 | – | 1 | – | – | 3.6 | 12.2 | 4 to 8 | 4 | 7.7
O=C(O)CN1C(=O)/C(=C/c2ccccn2)SC1=S | 512 | < 50 | 8 | 0.16 | < 50 | 8 | – | 2 | – | – | – | – | – | – | 19.1
